Measured values published in ChEMBL document CHEMBL1125253, “Allosteric modifiers of hemoglobin. 1. Design, synthesis, testing, and structure-allosteric activity relationship of novel hemoglobin oxygen affinity decreasing agents” (J Med Chem, 1991).
Where “and” joins values, the source holds several entries; their conditions need not be identical. Identical values can stand only once.

How the values were obtained:
[1] = molecular target: T1, Hemoglobin HbA (Homo sapiens) (UniProt P69905+P68871); assay: Oxygen pressure in mmHg at which the control hemoglobin solution (no compound) was 50% saturated with oxygen.; format: protein-complex assay
Outline: (§1)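 Purified HbA from washed, lysed erythrocytes (DEAE-Sephacel, pH 8.4 Tris elution), exchanged into 50 mM HEPES pH 7.4. Stock Hb 5.4 mM mixed 1:1 with 20 mM compound in HEPES, giving final 2.7 mM Hb and 10 mM compound (about 4:1). Control is Hb mixed with buffer alone. Oxygen dissociation curves recorded on a Hem-O-Scan analyzer. P50 in mmHg at 50% saturation.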

[2] = molecular target: T1, Hemoglobin HbA (Homo sapiens); assay: Oxygen pressure in mmHg at which the […] hemoglobin solution (in presence of 10 mM compound) was 50% saturated with oxygen.; format: protein-complex assay; outline: as §1
[3] = Dose-response study in whole blood at a concentration of 4.0 mM; format: tissue-based
Outline: (§2)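 Fresh heparinized whole blood mixed 1:1 with test compound in isosmotic 50 mM HEPES pH 7.4 containing 140 mM NaCl and 10 mM glucose. Hb after addition approximately 1.25 mM. Oxygen dissociation curves recorded on a Hem-O-Scan analyzer. P50 with compound divided by P50 of control.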

[4] = Dose-response study in whole blood at a concentration of 1.0 mM; format: tissue-based; outline: as §2
[5] = Dose-response study in whole blood at a concentration of 2.0 mM; format: tissue-based; outline: as §2
[6] = Dose-response study in whole blood at a concentration of 0.5 mM; format: tissue-based; outline: as §2
[7] = Dose-response study in whole blood at a concentration of 10.0 mM; format: tissue-based; outline: as §2

T1 sequence (P68871 2-147 partner limits assumed): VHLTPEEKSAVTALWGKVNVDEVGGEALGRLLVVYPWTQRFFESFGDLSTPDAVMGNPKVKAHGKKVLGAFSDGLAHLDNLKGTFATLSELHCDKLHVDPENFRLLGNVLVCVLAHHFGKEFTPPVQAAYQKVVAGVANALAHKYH
T1 sequence (P69905 2-142 limits assumed): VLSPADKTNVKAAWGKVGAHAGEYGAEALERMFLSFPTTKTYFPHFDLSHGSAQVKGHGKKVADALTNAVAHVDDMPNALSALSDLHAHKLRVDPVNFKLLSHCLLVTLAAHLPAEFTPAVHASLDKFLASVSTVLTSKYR

SMILES	P50c [1]	P50d [2]	P50d/P50c [3]	P50d/P50c [4]	P50d/P50c [5]	P50d/P50c [6]	P50d/P50c [7]
CC(C)(Oc1ccc(CC(=O)Nc2ccc(Cl)c(Cl)c2)cc1)C(=O)O	18.2 mmHg and 18 mmHg	65 mmHg					
Cc1cc(C)cc(NC(=O)Cc2ccc(OC(C)(C)C(=O)O)cc2)c1	19 mmHg and 19.2 mmHg (2×)	75.5 mmHg and 76.5 mmHg and 78 mmHg	2.61	1.53	1.93	1.07	3
CC(C)(Oc1ccc(CC(=O)Nc2ccc(F)cc2)cc1)C(=O)O	20 mmHg and 17.5 mmHg	52 mmHg and 44 mmHg					
CC(C)(Oc1ccc(CC(=O)Nc2ccc(Cl)cc2)cc1)C(=O)O	15.5 mmHg and 19 mmHg and 18.5 mmHg (2×)	52 mmHg [middle of 4 runs]					
Cc1ccc(NC(=O)Cc2ccc(OC(C)(C)C(=O)O)cc2)cc1	15 mmHg	40 mmHg and 41 mmHg					
CC(C)(Oc1ccc(CC(=O)Nc2ccc(C(F)(F)F)cc2)cc1)C(=O)O	20 mmHg and 17.5 mmHg (2×) and 18 mmHg	44 mmHg [middle of 4 runs]					
CC(C)c1ccc(NC(=O)Cc2ccc(OC(C)(C)C(=O)O)cc2)cc1	19.5 mmHg and 19 mmHg (2×)	57 mmHg and 56.5 mmHg and 57.8 mmHg					
CC(C)(Oc1ccc(CC(=O)Nc2c(Cl)cccc2Cl)cc1)C(=O)O	18 mmHg	34 mmHg and 35 mmHg					
CC(C)(Oc1ccc(CC(=O)Nc2cc(Cl)c(Cl)c(Cl)c2)cc1)C(=O)O	12 mmHg and 19 mmHg (2×)	37 mmHg and 60 mmHg and 63 mmHg					
CC(C)(Oc1ccc(NC(=O)Nc2cc(Cl)cc(Cl)c2)cc1)C(=O)O	11.8 mmHg and 18 mmHg (2×)	44 mmHg and 65 mmHg and 63 mmHg	1.84	1.15	1.7	0.96	2.25
CC(C)(Oc1ccc(NC(=O)Cc2ccc(Cl)cc2)cc1)C(=O)O	19 mmHg (4×) and 21 mmHg	44 mmHg [middle of 5 runs]					
CC(C)(Oc1ccc(NC(=O)Nc2ccc(Cl)c(Cl)c2)cc1)C(=O)O	18 mmHg	32 mmHg					
CC(C)(Oc1ccc(CCNC(=O)c2ccc(Cl)cc2)cc1)C(=O)O	18 mmHg and 17 mmHg (2×) and 18.5 mmHg	31 mmHg [middle of 4 runs]					
CC(C)(Oc1ccc(NC(=O)Cc2ccccc2)cc1)C(=O)O	19.5 mmHg	35 mmHg					
CC(C)(Oc1ccc(NC(=O)Nc2cc(Cl)c(Cl)c(Cl)c2)cc1)C(=O)O	18 mmHg and 14 mmHg (2×)	48 mmHg and 35 mmHg and 36 mmHg					
CC(C)(Oc1ccc(CNC(=O)c2cc(Cl)c(Cl)c(Cl)c2)cc1)C(=O)O	19 mmHg (2×) and 11.5 mmHg						
CC(C)(Oc1ccc(CC(=O)Nc2cc(Cl)cc(Cl)c2)cc1)C(=O)O	10.3 mmHg and 11 mmHg (2×) and 19.2 mmHg (2×)	47 mmHg [middle of 5 runs]	2.72	1.52	2	1.09	2.93

Continued, in another order:

P50c [1]	P50d [2]	SMILES	P50d/P50c [3]	P50d/P50c [4]	P50d/P50c [5]	P50d/P50c [6]	P50d/P50c [7]
18 mmHg and 19 mmHg	35 mmHg and 35.5 mmHg	CC(C)(Oc1ccc(CNC(=O)c2ccccc2)cc1)C(=O)O					
19 mmHg (2×) and 18 mmHg	48 mmHg (2×) and 49 mmHg	CC(C)(Oc1ccc(CNC(=O)c2ccc(Cl)cc2)cc1)C(=O)O					
19 mmHg	28 mmHg	CC(C)(Oc1ccc(CNC(=O)c2ccccc2Cl)cc1)C(=O)O					
18 mmHg and 19 mmHg	37 mmHg	CC(C)(Oc1ccc(CNC(=O)c2cccc(Cl)c2)cc1)C(=O)O					
19 mmHg and 18 mmHg	38.5 mmHg and 40 mmHg	CC(C)(Oc1ccc(CNC(=O)c2ccc(Cl)c(Cl)c2)cc1)C(=O)O					
20.5 mmHg and 19 mmHg	63 mmHg and 54 mmHg	CC(C)(Oc1ccc(CC(=O)Nc2ccccc2)cc1)C(=O)O					
18 mmHg	32 mmHg	CC(C)(Oc1ccc(CCNC(=O)c2ccccc2)cc1)C(=O)O					
19 mmHg	48.5 mmHg and 47 mmHg and 46 mmHg	CC(C)(Oc1ccc(CNC(=O)c2cc(Cl)cc(Cl)c2)cc1)C(=O)O					
